Reference: ChEMBL document CHEMBL1127078, “Fluorocyclopropyl quinolones. 1. Synthesis and structure-activity relationships of 1-(2-fluorocyclopropyl)-3-pyridonecarboxylic acid antibacterial agents” (J Med Chem, 1993)
≈ marks a conversion by molar mass, not a printed value.

Columns and labels:
[1] = test system: Enterococcus faecalis; experiment: Tested for minimum inhibitory concentration against Enterococcus faecalis ATCC 19433; type: functional
How it was run: (§1)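 Twofold broth microdilution in Mueller-Hinton broth, inoculum approximately 10^6 cfu/mL. Plates incubated 18 h at 37 °C. MIC taken as the lowest concentration preventing visible bacterial growth.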

[2] = test system: Escherichia coli; experiment: Tested for minimum inhibitory concentration against Escherichia coli NIHJ; type: functional; how it was run: as §1
[3] = test system: Pseudomonas aeruginosa; experiment: Tested for minimum inhibitory concentration against Pseudomonas aeruginosa 32121; type: functional; how it was run: as §1
[4] = test system: Streptococcus pyogenes; experiment: Tested for minimum inhibitory concentration against Streptococcus pyogenes G-36; type: functional; how it was run: as §1
[5] = test system: Staphylococcus epidermidis; experiment: Tested for minimum inhibitory concentration against Staphylococcus epidermidis 56556; type: functional; how it was run: as §1
[6] = test system: Staphylococcus aureus; experiment: Tested for minimum inhibitory concentration against Staphylococcus aureus 209P; type: functional; how it was run: as §1
[7] = test system: Staphylococcus aureus; experiment: Tested for minimum inhibitory concentration against Staphylococcus aureus Smith; type: functional; how it was run: as §1
[8] = test system: Klebsiella pneumoniae; experiment: Tested for minimum inhibitory concentration against Klebsiella pneumoniae; type: functional; how it was run: as §1
[9] = Partition coefficient of the compound; type: ADME; conditions: CHCl3-0.1 M phosphate buffer (pH 7.4)
How it was run: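 Shake-flask distribution between CHCl3 and 0.1 M sodium phosphate buffer pH 7.4, each phase presaturated with the other. About 1–2 mg sample dissolved in the aqueous phase and its UV maximum absorbance recorded. Equal 10 mL volumes shaken 30 min at room temperature, then left 1 h to separate. Aqueous-layer UV maximum re-read. P' calculated as a ratio of the absorbance readings.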

[10] = test system: Enterobacter cloacae; experiment: (§2) Tested for minimum inhibitory concentration against Enterobacter cloacae 03400; type: functional
[11] = test system: Escherichia coli; experiment: Tested for minimum inhibitory concentration against Escherichia coli KL-16; type: functional; how it was run: as §1
[12] = test system: Proteus vulgaris; experiment: Tested for minimum inhibitory concentration against Proteus vulgaris 08601; type: functional; how it was run: as §1
[13] = test system: Enterobacter cloacae; experiment: as §2; type: functional; how it was run: as §1; remark: listed apart in the source
[14] = molecular target: DNA gyrase (Escherichia coli) (UniProt P0AES6+P0AES4); experiment: Dose required to inhibit DNA gyrase in Escherichia coli; type: protein-complex assay
[15] = Escherichia coli, read-out: MIC
[16] = Pseudomonas aeruginosa, read-out: MIC
[17] = Proteus vulgaris, read-out: MIC
[18] = Staphylococcus aureus, read-out: MIC
[19] = Klebsiella pneumoniae, read-out: MIC

| SMILES | MIC [1] [µg/mL] | MIC [3] | MIC [4] [µg/mL] | MIC [5] [µg/mL] | MIC [6] [µg/mL] | MIC [7] | MIC [8] | MIC [12, 17] [µg/mL] | other results |
| --- | --- | --- | --- | --- | --- | --- | --- | --- | --- |
| O=C(O)c1cn(C2CC2F)c2c(F)c(N3CCNCC3)c(F)cc2c1=O (stereo in doubt; 28) | 1.56 (≈ 4.25 µM) | <=0.05 ug ml-1 | 0.78 (≈ 2.12 µM) | 0.2 (≈ 0.544 µM) | 0.1 (≈ 0.272 µM) | 0.1 µg/mL (≈ 0.272 µM) | <=0.05 ug ml-1 |  | MIC [2]: <=0.05 ug ml-1 |
| O=C(O)c1cn(C2CC2F)c2cc(N3CCNCC3)c(F)cc2c1=O (stereo in doubt; 25) | 12.5 (≈ 35.8 µM) | 0.1 µg/mL (≈ 0.286 µM) | 50 (≈ 143 µM) | 0.78 (≈ 2.23 µM) | 0.78 (≈ 2.23 µM) | 0.39 µg/mL (≈ 1.12 µM) | 0.1 µg/mL (≈ 0.286 µM) |  |  |
| CN1CCN(c2cc3c(cc2F)c(=O)c(C(=O)O)cn3C2CC2F)CC1 (stereo in doubt; 26) | 0.78 (≈ 2.15 µM) |  | 1.56 (≈ 4.29 µM) | 0.1 (≈ 0.275 µM) | 0.1 (≈ 0.275 µM) | <=0.05 ug ml-1 | <=0.05 ug ml-1 | ≤ 0.05 | P' [9]: 7; MIC [10]: ≤ 0.05 µg/mL; MIC [11, 15]: 0.05 µg/mL (≈ 0.138 µM); MIC [2]: ≤ 0.05 µg/mL; MIC [3, 16]: 0.2 µg/mL (≈ 0.55 µM) |
| CN1CCN(c2cc3c(cc2F)c(=O)c(C(=O)O)cn3[C@@H]2C[C@@H]2F)CC1 (stereo in doubt; 39) [listing 1 of 2 here] |  |  |  |  |  |  |  | ≤ 0.05 | P' [9]: 7; MIC [10]: ≤ 0.05 µg/mL; MIC ([1]; Enterococcus faecalis, ATCC 19433, read-out: MIC): 0.78 µg/mL (≈ 2.15 µM); MIC [11, 15]: 0.05 µg/mL (≈ 0.138 µM); MIC [2]: ≤ 0.05 µg/mL; MIC [3, 16]: 0.2 µg/mL (≈ 0.55 µM); MIC ([4]; Streptococcus pyogenes, read-out: MIC): 1.56 µg/mL (≈ 4.29 µM); MIC ([5]; Staphylococcus epidermidis, read-out: MIC): 0.2 µg/mL (≈ 0.55 µM); MIC [6, 18]: 0.1 µg/mL (≈ 0.275 µM); MIC [7, 18]: ≤ 0.05 µg/mL; MIC [8, 19]: 0.1 µg/mL (≈ 0.275 µM) |
| C[C@H]1CN(c2c(F)cc3c(=O)c(C(=O)O)cn(C4CC4F)c3c2F)CCN1 (stereo in doubt; 33) | 12.5 (≈ 32.8 µM) | 0.39 µg/mL (≈ 1.02 µM) | 50 (≈ 131 µM) | 3.13 (≈ 8.21 µM) | 1.56 (≈ 4.09 µM) | 0.78 µg/mL (≈ 2.05 µM) |  | ≤ 0.05 | MIC [13]: ≤ 0.05 µg/mL; MIC [2, 15]: ≤ 0.05 µg/mL; MIC [8, 19]: 0.1 µg/mL (≈ 0.262 µM) |
| CN1CCN(c2cc3c(cc2F)c(=O)c(C(=O)O)cn3[C@@H]2C[C@@H]2F)CC1 (stereo in doubt; 39) [listing 2 of 2 here] |  |  |  |  |  |  |  |  | ID50 [14]: 0.34 µg/mL (≈ 0.936 µM) |
| C[C@@H]1CN(c2c(F)cc3c(=O)c(C(=O)O)cn(C4CC4F)c3c2F)CCN1 (stereo in doubt; 35) | 12.5 (≈ 32.8 µM) | 0.78 µg/mL (≈ 2.05 µM) | 50 (≈ 131 µM) | 3.13 (≈ 8.21 µM) | 1.56 (≈ 4.09 µM) |  | 0.2 µg/mL (≈ 0.524 µM) |  | MIC [12]: 0.2 µg/mL (≈ 0.524 µM); MIC [7, 18]: 0.78 µg/mL (≈ 2.05 µM) |
| CN1CCN(c2cc3c(cc2F)c(=O)c(C(=O)O)cn3C2CC2F)CC1 (stereo in doubt; 27) |  |  |  |  |  |  |  |  | ID50 [14]: 0.92 µg/mL (≈ 2.53 µM) |
| CN1CCN(c2c(F)cc3c(=O)c(C(=O)O)cn(C4CC4F)c3c2F)CC1 (stereo in doubt; 31) | 25 (≈ 65.6 µM) | 0.78 µg/mL (≈ 2.05 µM) | 100 (≈ 262 µM) | 3.13 (≈ 8.21 µM) | 1.56 (≈ 4.09 µM) | 1.56 µg/mL (≈ 4.09 µM) | 0.2 µg/mL (≈ 0.524 µM) | ≤ 0.05 | MIC [13]: ≤ 0.05 µg/mL; MIC [2, 15]: ≤ 0.05 µg/mL |
| CN1CCN(c2cc3c(cc2F)c(=O)c(C(=O)O)cn3[C@@H]2C[C@@H]2F)CC1 (stereo in doubt; 38) |  | 0.1 µg/mL (≈ 0.275 µM) |  | 0.2 (≈ 0.55 µM) |  |  | <=0.05 ug ml-1 |  | P' [9]: 7.3; MIC [11]: 0.025 µg/mL (≈ 0.0688 µM) |
| C[C@@H]1CN(c2c(F)cc3c(=O)c(C(=O)O)cn(C4CC4F)c3c2F)CCN1 (stereo in doubt; 34) | 0.78 (≈ 2.05 µM) | 0.1 µg/mL (≈ 0.262 µM) | 0.78 (≈ 2.05 µM) | 0.2 (≈ 0.524 µM) | 0.1 (≈ 0.262 µM) | ≤ 0.05 µg/mL |  |  | MIC [13]: ≤ 0.05 µg/mL; MIC [2, 15]: ≤ 0.05 µg/mL; MIC [12]: <=0.05 ug ml-1; MIC [8, 19]: 0.1 µg/mL (≈ 0.262 µM) |
